Results: ChEMBL document CHEMBL5653631, “A Potent and Selective ULK1 Inhibitor Suppresses Autophagy and Sensitizes Cancer Cells to Nutrient Stress” (iScience, 2018)
pIC50: −log10 of the molar value.

Columns and labels:
[1] = target: Tyrosine-protein kinase CSK (Homo sapiens) (UniProt P41240); assay: Inhibition of human recombinant CSK at 500 nM in presence of ATP by radiometric assay relative to control
[2] = target: Serine/threonine-protein kinase 10 (Homo sapiens) (UniProt O94804); assay: Inhibition of human recombinant LOK at 500 nM in presence of ATP by radiometric assay relative to control
Sequence of Serine/threonine-protein kinase 10 (Homo sapiens) (O94804 whole entry, looked up): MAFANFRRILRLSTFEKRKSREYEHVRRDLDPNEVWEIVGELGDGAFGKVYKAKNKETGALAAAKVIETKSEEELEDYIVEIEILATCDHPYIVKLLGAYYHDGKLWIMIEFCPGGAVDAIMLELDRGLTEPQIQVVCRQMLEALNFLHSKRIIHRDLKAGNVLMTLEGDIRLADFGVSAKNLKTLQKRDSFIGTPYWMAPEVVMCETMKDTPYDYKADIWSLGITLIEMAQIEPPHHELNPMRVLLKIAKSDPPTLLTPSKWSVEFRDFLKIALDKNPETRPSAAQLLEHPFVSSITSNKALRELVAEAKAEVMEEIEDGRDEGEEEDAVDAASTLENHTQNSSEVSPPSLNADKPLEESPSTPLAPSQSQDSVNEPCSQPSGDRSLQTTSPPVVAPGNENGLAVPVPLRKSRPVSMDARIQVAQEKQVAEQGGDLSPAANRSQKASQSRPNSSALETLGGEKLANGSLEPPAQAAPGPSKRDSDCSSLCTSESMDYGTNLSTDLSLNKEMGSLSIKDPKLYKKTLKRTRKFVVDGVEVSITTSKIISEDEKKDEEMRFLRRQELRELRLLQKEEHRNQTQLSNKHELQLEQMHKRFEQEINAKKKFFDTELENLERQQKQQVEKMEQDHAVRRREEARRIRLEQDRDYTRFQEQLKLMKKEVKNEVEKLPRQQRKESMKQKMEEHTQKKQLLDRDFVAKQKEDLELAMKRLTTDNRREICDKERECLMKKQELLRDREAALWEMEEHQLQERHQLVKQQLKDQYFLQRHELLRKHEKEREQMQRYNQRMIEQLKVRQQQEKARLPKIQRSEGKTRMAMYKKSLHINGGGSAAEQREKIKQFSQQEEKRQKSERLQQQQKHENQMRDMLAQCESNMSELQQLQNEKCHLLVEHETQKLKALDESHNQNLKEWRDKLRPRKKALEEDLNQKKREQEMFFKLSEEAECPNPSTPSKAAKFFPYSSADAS

[3] = target: Cyclin-dependent kinase 7 (Homo sapiens) (UniProt P50613); assay: Inhibition of human recombinant CDK7 at 500 nM related to control ULK1
Sequence of Cyclin-dependent kinase 7 (Homo sapiens) (P50613 whole entry): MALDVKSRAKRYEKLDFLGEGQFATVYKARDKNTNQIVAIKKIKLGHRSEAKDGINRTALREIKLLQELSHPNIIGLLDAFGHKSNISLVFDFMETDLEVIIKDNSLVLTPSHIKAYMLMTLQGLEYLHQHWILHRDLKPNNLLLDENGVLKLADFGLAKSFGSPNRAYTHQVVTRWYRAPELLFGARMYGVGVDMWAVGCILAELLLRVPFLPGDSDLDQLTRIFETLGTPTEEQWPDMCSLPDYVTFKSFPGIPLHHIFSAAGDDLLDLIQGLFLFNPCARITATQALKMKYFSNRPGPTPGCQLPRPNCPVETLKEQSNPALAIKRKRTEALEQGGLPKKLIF

[4] = target: T1, Serine/threonine-protein kinase haspin (Homo sapiens) (UniProt Q8TF76); assay: Inhibition of human recombinant Haspin at 500 nM related to control ULK1
T1 sequence (whole entry): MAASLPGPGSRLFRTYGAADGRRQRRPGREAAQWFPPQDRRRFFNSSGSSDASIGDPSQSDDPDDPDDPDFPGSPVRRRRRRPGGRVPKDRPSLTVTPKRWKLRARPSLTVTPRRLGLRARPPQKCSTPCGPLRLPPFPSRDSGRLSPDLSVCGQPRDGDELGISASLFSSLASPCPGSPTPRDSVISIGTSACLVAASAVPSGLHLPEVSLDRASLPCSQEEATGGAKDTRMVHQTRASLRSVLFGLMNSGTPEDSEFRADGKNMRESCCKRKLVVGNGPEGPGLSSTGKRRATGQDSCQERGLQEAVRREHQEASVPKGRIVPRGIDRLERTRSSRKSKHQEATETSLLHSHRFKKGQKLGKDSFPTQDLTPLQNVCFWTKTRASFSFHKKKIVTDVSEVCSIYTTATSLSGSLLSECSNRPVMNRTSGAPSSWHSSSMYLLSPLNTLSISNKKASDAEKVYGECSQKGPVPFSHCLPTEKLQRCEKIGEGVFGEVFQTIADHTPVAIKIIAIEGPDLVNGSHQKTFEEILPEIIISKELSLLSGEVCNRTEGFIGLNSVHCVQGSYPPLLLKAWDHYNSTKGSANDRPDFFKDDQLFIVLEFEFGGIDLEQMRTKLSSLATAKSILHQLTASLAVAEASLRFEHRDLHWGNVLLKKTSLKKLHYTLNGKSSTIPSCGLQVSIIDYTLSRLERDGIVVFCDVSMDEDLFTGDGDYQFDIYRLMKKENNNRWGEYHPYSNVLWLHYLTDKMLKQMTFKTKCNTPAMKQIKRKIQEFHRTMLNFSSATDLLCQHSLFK

[5] = target: Serine/threonine-protein kinase ULK1 (Homo sapiens, UniProt O75385); assay: Inhibition of human ULK1
Sequence of Serine/threonine-protein kinase ULK1 (O75385 whole entry): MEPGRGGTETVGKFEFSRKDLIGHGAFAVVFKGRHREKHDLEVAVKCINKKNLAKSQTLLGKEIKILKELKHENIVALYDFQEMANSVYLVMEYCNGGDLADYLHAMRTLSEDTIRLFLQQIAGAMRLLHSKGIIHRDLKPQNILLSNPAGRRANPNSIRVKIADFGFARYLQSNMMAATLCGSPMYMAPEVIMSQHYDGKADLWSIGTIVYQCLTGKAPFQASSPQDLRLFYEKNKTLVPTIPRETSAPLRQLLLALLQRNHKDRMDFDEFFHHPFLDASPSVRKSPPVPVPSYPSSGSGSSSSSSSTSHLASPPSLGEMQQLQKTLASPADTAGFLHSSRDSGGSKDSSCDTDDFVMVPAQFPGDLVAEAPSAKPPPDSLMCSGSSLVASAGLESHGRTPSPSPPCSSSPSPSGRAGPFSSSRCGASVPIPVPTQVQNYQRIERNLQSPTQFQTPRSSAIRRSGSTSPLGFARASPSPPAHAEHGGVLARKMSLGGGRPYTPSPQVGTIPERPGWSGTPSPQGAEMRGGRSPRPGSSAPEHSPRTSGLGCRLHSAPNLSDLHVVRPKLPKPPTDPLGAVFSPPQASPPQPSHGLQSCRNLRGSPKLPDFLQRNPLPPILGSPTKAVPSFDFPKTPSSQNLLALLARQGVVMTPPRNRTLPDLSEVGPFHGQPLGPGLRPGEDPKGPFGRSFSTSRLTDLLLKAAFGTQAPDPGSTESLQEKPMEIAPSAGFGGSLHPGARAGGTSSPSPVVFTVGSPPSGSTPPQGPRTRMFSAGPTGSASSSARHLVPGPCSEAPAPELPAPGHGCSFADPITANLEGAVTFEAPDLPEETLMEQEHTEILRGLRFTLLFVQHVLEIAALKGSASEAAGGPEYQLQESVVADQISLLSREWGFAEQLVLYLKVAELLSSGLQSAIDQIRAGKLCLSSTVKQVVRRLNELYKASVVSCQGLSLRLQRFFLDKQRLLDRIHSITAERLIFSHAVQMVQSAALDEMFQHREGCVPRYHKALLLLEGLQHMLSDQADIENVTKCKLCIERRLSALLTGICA

[6] = target: RAC-beta serine/threonine-protein kinase (Homo sapiens) (UniProt P31751); assay: Inhibition of human recombinant AKT2 at 15 nM in presence of ATP by radiometric assay relative to control
Sequence of RAC-beta serine/threonine-protein kinase (Homo sapiens) (P31751 whole entry): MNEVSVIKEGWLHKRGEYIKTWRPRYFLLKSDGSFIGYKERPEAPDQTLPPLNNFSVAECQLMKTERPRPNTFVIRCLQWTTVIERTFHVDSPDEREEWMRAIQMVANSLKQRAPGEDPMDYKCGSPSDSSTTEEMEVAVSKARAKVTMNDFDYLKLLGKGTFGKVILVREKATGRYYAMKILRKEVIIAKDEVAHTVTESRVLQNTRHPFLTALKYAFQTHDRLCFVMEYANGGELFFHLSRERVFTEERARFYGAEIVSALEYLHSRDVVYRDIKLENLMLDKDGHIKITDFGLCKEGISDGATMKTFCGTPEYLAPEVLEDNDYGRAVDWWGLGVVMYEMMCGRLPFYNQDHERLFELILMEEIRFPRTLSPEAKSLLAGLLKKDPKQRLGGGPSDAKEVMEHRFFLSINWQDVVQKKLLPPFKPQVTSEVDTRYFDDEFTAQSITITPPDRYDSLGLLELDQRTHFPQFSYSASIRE
Method in brief: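 Panel of 327 recombinant human kinases in radiometric activity assays, each screened in duplicate at a single inhibitor concentration; percent activity remaining relative to vehicle control, percent inhibition taken as 100 minus activity remaining.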

[7] = target: Calcium/calmodulin-dependent protein kinase type II subunit beta (Homo sapiens) (UniProt Q13554); assay: Inhibition of human recombinant CaMK2b at 15 nM in presence of ATP by radiometric assay relative to control
Sequence of Calcium/calmodulin-dependent protein kinase type II subunit beta (Homo sapiens) (Q13554 whole entry): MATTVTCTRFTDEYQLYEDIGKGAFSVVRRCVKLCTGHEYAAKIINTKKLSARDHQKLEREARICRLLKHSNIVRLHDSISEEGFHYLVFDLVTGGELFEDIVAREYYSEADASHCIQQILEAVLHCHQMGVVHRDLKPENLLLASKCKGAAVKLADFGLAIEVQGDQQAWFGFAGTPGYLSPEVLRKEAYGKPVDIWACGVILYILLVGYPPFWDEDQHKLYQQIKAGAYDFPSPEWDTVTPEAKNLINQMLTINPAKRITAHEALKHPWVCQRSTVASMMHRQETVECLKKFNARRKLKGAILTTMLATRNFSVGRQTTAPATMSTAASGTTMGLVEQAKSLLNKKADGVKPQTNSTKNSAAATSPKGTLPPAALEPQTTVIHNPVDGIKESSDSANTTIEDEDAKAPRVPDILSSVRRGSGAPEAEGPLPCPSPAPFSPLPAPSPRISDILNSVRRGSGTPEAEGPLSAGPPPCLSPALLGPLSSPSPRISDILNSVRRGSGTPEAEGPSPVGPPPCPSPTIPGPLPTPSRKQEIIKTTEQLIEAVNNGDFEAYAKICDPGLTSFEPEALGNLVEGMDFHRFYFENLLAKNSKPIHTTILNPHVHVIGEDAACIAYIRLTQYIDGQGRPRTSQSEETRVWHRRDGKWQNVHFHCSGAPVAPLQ

[8] = target: G protein-coupled receptor kinase 5 (Homo sapiens) (UniProt P34947); assay: Inhibition of human recombinant GPRK5 at 15 nM in presence of ATP by radiometric assay relative to control
Sequence of G protein-coupled receptor kinase 5 (Homo sapiens) (P34947 whole entry, looked up): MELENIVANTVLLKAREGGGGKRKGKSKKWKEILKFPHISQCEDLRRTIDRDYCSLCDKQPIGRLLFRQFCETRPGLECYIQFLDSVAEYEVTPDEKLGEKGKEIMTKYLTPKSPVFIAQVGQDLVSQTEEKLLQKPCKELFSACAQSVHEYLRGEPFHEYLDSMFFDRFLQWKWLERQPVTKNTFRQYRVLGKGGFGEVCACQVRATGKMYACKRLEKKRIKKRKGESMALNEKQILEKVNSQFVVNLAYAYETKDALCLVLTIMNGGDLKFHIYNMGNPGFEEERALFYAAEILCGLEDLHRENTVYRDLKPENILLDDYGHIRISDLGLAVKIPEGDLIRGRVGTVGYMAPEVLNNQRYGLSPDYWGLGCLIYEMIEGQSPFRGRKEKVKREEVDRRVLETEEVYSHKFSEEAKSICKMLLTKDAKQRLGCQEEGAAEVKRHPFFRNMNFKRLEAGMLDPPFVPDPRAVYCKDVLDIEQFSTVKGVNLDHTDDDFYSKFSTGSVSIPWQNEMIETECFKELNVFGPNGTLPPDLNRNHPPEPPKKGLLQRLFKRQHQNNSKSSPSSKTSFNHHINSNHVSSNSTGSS

[9] = target: Transcription initiation factor TFIID subunit 1-like (Homo sapiens) (UniProt Q8IZX4); assay: Inhibition of human recombinant TAF1L at 15 nM in presence of ATP by radiometric assay relative to control
[10] = target: Tyrosine-protein kinase JAK1 (Homo sapiens) (UniProt P23458); assay: Inhibition of human recombinant JAK1 at 15 nM related to control ULK1
[11] = target: Serine/threonine-protein kinase 32B (Homo sapiens) (UniProt Q9NY57); assay: Inhibition of human recombinant YANK2 at 15 nM related to control ULK1
Sequence of Serine/threonine-protein kinase 32B (Homo sapiens) (Q9NY57 whole entry): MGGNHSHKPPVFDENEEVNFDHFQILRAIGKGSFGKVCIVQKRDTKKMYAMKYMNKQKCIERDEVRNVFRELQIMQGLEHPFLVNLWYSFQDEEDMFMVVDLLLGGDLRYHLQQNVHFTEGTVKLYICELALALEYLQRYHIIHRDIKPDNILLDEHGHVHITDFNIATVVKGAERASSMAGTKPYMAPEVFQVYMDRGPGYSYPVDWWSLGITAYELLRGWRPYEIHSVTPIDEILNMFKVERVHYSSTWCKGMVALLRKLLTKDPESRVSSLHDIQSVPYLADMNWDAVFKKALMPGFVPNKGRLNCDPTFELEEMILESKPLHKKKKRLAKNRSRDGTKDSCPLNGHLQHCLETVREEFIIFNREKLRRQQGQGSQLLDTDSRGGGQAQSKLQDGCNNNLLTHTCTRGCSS

[12] = target: Serine/threonine-protein kinase MRCK alpha (Homo sapiens) (UniProt Q5VT25); assay: Inhibition of human recombinant MRCKa at 40 nM in presence of ATP by radiometric assay relative to control
[13] = target: Tyrosine-protein kinase Fes/Fps (Homo sapiens) (UniProt P07332); assay: Inhibition of human recombinant FES at 40 nM related to control ULK1

Sequence of Tyrosine-protein kinase CSK (Homo sapiens) (P41240 2-450 limits assumed): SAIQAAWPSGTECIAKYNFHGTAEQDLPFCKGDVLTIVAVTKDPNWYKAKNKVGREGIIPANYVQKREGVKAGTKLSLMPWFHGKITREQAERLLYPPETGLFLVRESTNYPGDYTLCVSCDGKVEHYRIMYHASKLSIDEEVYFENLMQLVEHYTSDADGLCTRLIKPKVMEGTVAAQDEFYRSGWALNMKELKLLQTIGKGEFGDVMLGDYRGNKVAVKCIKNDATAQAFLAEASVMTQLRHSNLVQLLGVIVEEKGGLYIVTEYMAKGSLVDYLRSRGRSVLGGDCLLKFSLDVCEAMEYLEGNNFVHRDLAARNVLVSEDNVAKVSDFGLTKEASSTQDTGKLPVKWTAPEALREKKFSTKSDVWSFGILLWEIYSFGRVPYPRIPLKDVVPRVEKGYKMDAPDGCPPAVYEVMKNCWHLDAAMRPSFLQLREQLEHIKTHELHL

CNC(=O)c1ccccc1Oc1nc(Nc2cc(OC)c(OC)c(OC)c2)ncc1Br
inhibition [1]: 2% | inhibition [2]: 0% | fold change (FC) [3]: 0.39 | fold change (FC) [4]: 0

CC(C)[C@H](NC(=O)c1cc(-c2cnn3cc(-c4ccc(OCCN5CCCCC5)cc4)cnc23)cs1)C(F)(F)F
pIC50 [5]: 8.80 | inhibition [6]: 0% | inhibition [7]: 10% | inhibition [8]: 0% | inhibition [9]: 43% | fold change (FC) [10]: 0 | fold change (FC) [11]: 0

O=C(N[C@@H](C1CC1)C(F)(F)F)c1cc(-c2cnn3cc(-c4ccc(F)cc4)cnc23)cs1
inhibition [12]: 2% | fold change (FC) [13]: 0.21
